Data as given in ChEMBL document CHEMBL1155882, “Selective nucleoside triphosphate diphosphohydrolase-2 (NTPDase2) inhibitors: nucleotide mimetics derived from uridine-5'-carboxamide” (J Med Chem, 2008).

Tests used:
[1] = target: T1, P2Y purinoceptor 4 (Homo sapiens, UniProt P51582); experiment: Antagonist activity at human P2Y4 receptor expressed in human 1321N1 cells assessed as inhibition of UTP-induced intracellular calcium mobilization at 100 uM by FLUOstar plate reader; format: functional, cell-based
Outline: (§1)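 Human 1321N1 astrocytoma cells express human P2Y2 or P2Y4, or rat P2Y6. Cells are loaded with Fura-2 AM and preincubated with compound at 100 μM. Inhibition of agonist-induced intracellular calcium release is read as Fura-2 fluorescence. The agonist is UTP for P2Y2 and P2Y4, and UDP for P2Y6.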

[2] = target: P2Y purinoceptor 6 (Rattus norvegicus) (UniProt Q63371); experiment: Antagonist activity at rat P2Y6 receptor expressed in human 1321N1 cells assessed as inhibition of UDP-induced intracellular calcium mobilization at 100 uM by NOVOstar plate reader; format: functional, cell-based; outline: as §1
[3] = target: T2, Ectonucleoside triphosphate diphosphohydrolase 2 (Homo sapiens, UniProt Q9Y5L3); experiment: Inhibition of human NTPDase 2 expressed in HEK293 cells assessed as residual activity by capillary electrophoresis; format: cell-based
T2 sequence (Q9Y5L3 whole entry): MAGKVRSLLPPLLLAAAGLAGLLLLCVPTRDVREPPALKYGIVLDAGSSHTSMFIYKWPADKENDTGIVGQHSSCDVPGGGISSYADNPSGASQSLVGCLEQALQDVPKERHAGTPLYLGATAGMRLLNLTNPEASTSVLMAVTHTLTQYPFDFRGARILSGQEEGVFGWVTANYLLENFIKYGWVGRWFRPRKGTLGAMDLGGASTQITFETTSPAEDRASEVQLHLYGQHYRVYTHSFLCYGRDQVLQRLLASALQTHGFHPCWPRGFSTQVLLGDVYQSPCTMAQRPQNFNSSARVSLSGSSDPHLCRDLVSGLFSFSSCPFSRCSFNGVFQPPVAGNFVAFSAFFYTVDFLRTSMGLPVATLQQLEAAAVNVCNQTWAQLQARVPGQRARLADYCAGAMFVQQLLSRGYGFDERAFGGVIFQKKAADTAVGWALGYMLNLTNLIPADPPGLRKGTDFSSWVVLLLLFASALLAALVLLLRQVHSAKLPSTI
Outline: (§2)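 NTPDase2 membranes come from stably transfected HEK 293 cells; NTPDase3 and NTPDase8 are transiently expressed in COS-7 cells as crude protein extracts. Buffer is 140 mM NaCl, 5 mM KCl, 1 mM MgCl2, 2 mM CaCl2, 10 mM HEPES pH 7.4, with 400 μM ATP, 37 °C, 10 min, stopped at 99 °C. Products are read by capillary electrophoresis (UV 210 nm, UMP internal standard).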

[4] = target: T3, Ectonucleoside triphosphate diphosphohydrolase 1 (Homo sapiens) (UniProt P49961); experiment: Inhibition of human NTPDase 1 expressed in COS7 cells at 1mM; format: cell-based; conditions: COS-7
T3 sequence (whole entry): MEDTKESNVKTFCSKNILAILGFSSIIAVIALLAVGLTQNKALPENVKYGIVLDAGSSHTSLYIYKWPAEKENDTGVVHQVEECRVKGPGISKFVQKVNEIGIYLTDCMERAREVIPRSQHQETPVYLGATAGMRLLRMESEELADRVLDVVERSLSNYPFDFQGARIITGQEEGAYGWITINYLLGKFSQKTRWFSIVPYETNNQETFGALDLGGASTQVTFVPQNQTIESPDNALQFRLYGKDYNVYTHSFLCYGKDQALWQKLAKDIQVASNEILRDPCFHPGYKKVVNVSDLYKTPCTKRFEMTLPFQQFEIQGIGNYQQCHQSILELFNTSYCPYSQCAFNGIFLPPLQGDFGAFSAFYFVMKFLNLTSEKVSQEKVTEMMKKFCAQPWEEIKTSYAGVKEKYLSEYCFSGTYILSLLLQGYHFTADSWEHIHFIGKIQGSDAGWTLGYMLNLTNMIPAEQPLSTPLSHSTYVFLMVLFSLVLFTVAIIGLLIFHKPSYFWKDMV
Outline: (§3)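 Transiently transfected COS-7 cell protein extract expressing human enzyme. 1 mM test compound with 400 μM ATP in HEPES 10 mM pH 7.4 buffer (NaCl, KCl, 1 mM MgCl2, 2 mM CaCl2), 37 °C for 10 min. Stopped at 99 °C for 5 min. Products measured by capillary electrophoresis, UV 210 nm, with UMP internal standard. Triplicates in two experiments; empty-pcDNA3 membrane control.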

[5] = target: T4, Ectonucleoside triphosphate diphosphohydrolase 3 (Homo sapiens) (UniProt O75355); experiment: Inhibition of human NTPDase 3 expressed in COS7 cells at 1mM; format: cell-based; conditions: COS-7; outline: as §2
T4 sequence (whole entry): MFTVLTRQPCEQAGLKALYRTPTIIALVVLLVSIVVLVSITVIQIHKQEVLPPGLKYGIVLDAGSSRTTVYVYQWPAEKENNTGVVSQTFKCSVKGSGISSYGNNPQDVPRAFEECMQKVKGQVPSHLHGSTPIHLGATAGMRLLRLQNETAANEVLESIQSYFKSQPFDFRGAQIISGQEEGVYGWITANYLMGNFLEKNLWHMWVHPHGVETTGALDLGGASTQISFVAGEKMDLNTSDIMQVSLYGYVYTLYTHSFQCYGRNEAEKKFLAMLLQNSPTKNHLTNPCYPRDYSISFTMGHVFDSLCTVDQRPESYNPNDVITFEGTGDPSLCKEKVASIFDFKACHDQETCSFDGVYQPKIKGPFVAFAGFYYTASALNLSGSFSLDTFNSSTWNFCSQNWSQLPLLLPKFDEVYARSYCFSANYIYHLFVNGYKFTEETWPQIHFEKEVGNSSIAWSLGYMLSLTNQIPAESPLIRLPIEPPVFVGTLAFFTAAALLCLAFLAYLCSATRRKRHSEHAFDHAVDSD

[6] = target: T5, Ectonucleoside triphosphate diphosphohydrolase 8 (Homo sapiens) (UniProt Q5MY95); experiment: Inhibition of human NTPDase 8 expressed in COS7 cells at 1mM; format: cell-based; conditions: COS-7; outline: as §3
T5 sequence (whole entry): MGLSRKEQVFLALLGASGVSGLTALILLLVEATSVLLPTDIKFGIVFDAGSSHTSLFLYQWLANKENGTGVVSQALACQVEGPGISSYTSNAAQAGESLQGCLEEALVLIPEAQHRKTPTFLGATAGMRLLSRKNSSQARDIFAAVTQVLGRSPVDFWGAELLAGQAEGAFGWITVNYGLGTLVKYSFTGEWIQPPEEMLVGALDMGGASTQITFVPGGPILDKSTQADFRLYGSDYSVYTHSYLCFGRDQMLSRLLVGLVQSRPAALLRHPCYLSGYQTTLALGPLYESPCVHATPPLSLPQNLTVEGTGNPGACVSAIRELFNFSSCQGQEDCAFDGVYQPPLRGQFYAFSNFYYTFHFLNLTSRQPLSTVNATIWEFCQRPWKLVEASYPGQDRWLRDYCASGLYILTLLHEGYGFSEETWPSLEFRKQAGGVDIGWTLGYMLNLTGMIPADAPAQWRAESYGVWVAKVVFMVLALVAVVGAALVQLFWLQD

[7] = target: T6, P2Y purinoceptor 2 (Homo sapiens, UniProt P41231); experiment: Antagonist activity at human P2Y2 receptor expressed in human 1321N1 cells assessed as inhibition of UTP-induced intracellular calcium mobilization at 100 uM by FLUOstar plate reader; format: functional, cell-based; outline: as §1
[8] = target: T6, P2Y purinoceptor 2; experiment: Antagonist activity at human P2Y2 receptor expressed in human 1321N1 cells assessed as inhibition of UTP and ATP-induced receptor activation at 100 uM relative to UTP; format: functional, cell-based; parameters: scale not given: the % may be the effect or the level left; outline: as §1
[9] = target: P2Y purinoceptor 6 (Rattus norvegicus) (UniProt Q63371); experiment: Antagonist activity at rat P2Y6 receptor expressed in human 1321N1 cells assessed as inhibition of UDP-induced receptor activation at 100 uM relative to UDP; format: functional, cell-based; parameters: scale not given: the % may be the effect or the level left; outline: as §1
[10] = target: T1, P2Y purinoceptor 4; experiment: Antagonist activity at human P2Y4 receptor expressed in human 1321N1 cells assessed as inhibition of UTP-induced receptor activation at 100 uM relative to UTP; format: functional, cell-based; parameters: scale not given: the % may be the effect or the level left; outline: as §1
[11] = target: T7, Ectonucleoside triphosphate diphosphohydrolase 2 (Homo sapiens) (UniProt Q9Y5L3); experiment: Inhibition of human NTPDase 2 expressed in HEK293 cells at 1mM; format: cell-based
T7 sequence (whole entry): T2 sequence (Q9Y5L3 whole entry)
Outline: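 Membranes from HEK 293 cells stably expressing human NTPDase2 (geneticin selection), prepared by differential and sucrose-gradient centrifugation. 1 mM test compound with 400 μM ATP in 10 mM HEPES pH 7.4 saline (1 mM MgCl2, 2 mM CaCl2), 37 °C for 10 min. Heat-stopped at 99 °C. Nucleotides separated by capillary electrophoresis, UV 210 nm, UMP internal standard. Triplicates, two experiments.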

[12] = target: T8, Ectonucleoside triphosphate diphosphohydrolase 8 (Homo sapiens, UniProt Q5MY95); experiment: Inhibition of human NTPDase 8 expressed in COS7 cells; format: cell-based, COS-7; outline: as §2
T8 sequence (Q5MY95 whole entry): T5 sequence (whole entry)

[13] = Inhibition of rat NTPDase 3
[14] = Chemical stability in 0.001 N aqueous sodium hydroxide at pH 11 by LC-MS analysis; format: physicochemical; conditions: buffer
Outline: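 Compound from a 2 mM aqueous stock (20 mM NH4OAc) is diluted 10 μL into 990 μL of 0.001 N NaOH (pH 11). It is incubated 2 or 24 h at 37 °C and analysed by C18 LC–ESI-MS, with detection limit about 0.1 μg/mL.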

[15] = Stability in simulated artificial gastric juice after 24 hrs by LC-MS analysis; format: physicochemical; conditions: simulated gi fluid
[16] = Metabolic stability in rat liver microsomes after 24 hrs by LC-MS analysis; format: ADME, Microsome; conditions: read-out: Stability

Sequence of P2Y purinoceptor 6 (Rattus norvegicus) (Q63371 whole entry): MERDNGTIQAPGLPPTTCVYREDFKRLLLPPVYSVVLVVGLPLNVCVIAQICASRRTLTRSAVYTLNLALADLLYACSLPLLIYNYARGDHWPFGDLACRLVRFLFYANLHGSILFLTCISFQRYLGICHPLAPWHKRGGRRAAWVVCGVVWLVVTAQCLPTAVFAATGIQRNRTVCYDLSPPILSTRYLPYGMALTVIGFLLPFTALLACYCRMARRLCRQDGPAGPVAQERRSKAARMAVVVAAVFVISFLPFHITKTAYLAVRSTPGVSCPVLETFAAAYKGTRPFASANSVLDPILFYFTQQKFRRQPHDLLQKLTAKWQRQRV
T1 sequence (P51582 whole entry): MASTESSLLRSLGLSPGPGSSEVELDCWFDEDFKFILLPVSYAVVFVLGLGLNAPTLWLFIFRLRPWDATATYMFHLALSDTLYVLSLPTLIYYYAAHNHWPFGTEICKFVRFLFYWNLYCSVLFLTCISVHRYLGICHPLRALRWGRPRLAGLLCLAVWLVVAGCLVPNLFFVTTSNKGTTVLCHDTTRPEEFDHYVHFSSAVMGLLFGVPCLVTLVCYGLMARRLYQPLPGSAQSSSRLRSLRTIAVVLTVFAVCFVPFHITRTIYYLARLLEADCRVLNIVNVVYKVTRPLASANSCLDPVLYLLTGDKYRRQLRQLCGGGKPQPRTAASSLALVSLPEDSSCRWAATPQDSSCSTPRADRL
T6 sequence (P41231 whole entry): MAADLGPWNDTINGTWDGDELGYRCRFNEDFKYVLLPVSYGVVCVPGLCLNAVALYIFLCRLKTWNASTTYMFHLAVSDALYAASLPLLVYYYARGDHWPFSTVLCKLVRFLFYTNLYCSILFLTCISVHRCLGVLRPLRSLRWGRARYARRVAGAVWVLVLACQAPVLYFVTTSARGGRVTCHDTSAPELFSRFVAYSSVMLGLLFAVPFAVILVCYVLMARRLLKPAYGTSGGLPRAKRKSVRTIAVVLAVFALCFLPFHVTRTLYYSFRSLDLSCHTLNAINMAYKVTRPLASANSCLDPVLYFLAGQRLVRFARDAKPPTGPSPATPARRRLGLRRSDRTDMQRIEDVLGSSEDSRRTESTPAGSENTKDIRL

Structure (SMILES) | inhibition [1] | inhibition [2] | IC50 [3] | inhibition [4] | inhibition [5] | inhibition [6] | inhibition [7] | Activity [8] | Activity [9] | Activity [10] | inhibition [11] | Ki [12] | Ki [13] | Stability [14] | Stability [15] | remaining at 24 h [16] | Activity [14] | Activity [15]
CCOP(=O)(CNC(=O)CCCNC(=O)[C@H]1O[C@@H](n2ccc(=O)[nH]c2=O)[C@H](O)[C@@H]1O)OCC | 21% | -3% | 101 µM | 45% | 0% | 0% |  |  |  |  |  |  |  |  |  |  |  | 
CCOP(=O)(Cc1ccc(NC(=O)CCNC(=O)[C@H]2O[C@@H](n3cnc4c(N)ncnc43)[C@H](O)[C@@H]2O)cc1)OCC |  | 15% |  |  | 0% | 0% | 46% | 16% | -7% | 11% |  |  |  |  |  |  |  | 
CCOP(=O)(Cc1ccc(NC(=O)CNC(=O)[C@H]2O[C@@H](n3cnc4c(N)ncnc43)[C@H](O)[C@@H]2O)cc1)OCC | 7% | 6% |  | 0% | 0% | 0% |  |  |  |  | 0% |  |  |  |  |  |  | 
CCOP(=O)(Cc1ccc(NC(=O)CCCNC(=O)[C@H]2O[C@@H](n3cnc4c(N)ncnc43)[C@H](O)[C@@H]2O)cc1)OCC |  |  |  |  | 0% |  | 37% |  |  |  |  | 255 µM |  |  |  |  |  | 
CCN(CC)c1ncnc2c1ncn2[C@@H]1O[C@H](COP(=O)(O)OP(=O)(O)C(Br)(Br)P(=O)(O)O)[C@@H](O)[C@H]1O |  |  |  |  |  |  |  |  |  |  |  | > 100 µM | 112 µM |  |  |  |  | 
CCOP(=O)(CNC(=O)CNC(=O)[C@H]1O[C@@H](n2ccc(=O)[nH]c2=O)[C@H](O)[C@@H]1O)OCC | 38% | 17% | 374 µM |  | 0% | 0% |  | 58% | 12% | 46% |  |  |  |  |  |  |  | 
CCOP(=O)(CNC(=O)CNC(=O)[C@H]1O[C@@H](n2cnc3c(N)ncnc32)[C@H](O)[C@@H]1O)OCC |  |  |  | 0% | 25% | 0% | 61% | 33% | 6% | -2% | 0% |  |  |  |  |  |  | 
CCOP(=O)(Cc1ccc(NC(=O)CNC(=O)[C@H]2O[C@@H](n3ccc(=O)[nH]c3=O)[C@H](O)[C@@H]2O)cc1)OCC | 4% | -10% | 42 µM | 50% | 0% | 0% | 22% | -21% | -7% | -42% |  |  |  | Stable | Stable | > 95% |  | 
CCOP(=O)(CNC(=O)CCNC(=O)[C@H]1O[C@@H](n2ccc(=O)[nH]c2=O)[C@H](O)[C@@H]1O)OCC | 6% | -3% |  | 0% | 0% | 0% | 43% | 13% | -16% | 11% |  |  |  |  |  |  |  | 
CCOP(=O)(CNC(=O)CCNC(=O)[C@H]1O[C@@H](n2cnc3c(N)ncnc32)[C@H](O)[C@@H]1O)OCC |  |  |  | 0% | 0% | 0% | 29% |  |  |  | 0% |  |  |  |  |  |  | 
CCOP(=O)(CNC(=O)CCCNC(=O)[C@H]1O[C@@H](n2cnc3c(N)ncnc32)[C@H](O)[C@@H]1O)OCC |  |  |  | 0% | 0% | 0% | 32% |  |  |  | 0% |  |  |  |  |  |  | 
CCOP(=O)(CCNC(=O)CNC(=O)[C@H]1O[C@@H](n2ccc(=O)[nH]c2=O)[C@H](O)[C@@H]1O)OCC | 8% | 9% |  | 0% | 22% | 0% | -7% |  |  |  |  |  |  |  |  |  |  | 
CCOP(=O)(Cc1ccc(NC(=O)CCCNC(=O)[C@H]2O[C@@H](n3ccc(=O)[nH]c3=O)[C@H](O)[C@@H]2O)cc1)OCC | 7% | -8% |  |  | 48% |  | 6% |  |  |  |  |  |  | Stable | Stable |  |  | 
CCOP(=O)(Cc1ccc(NC(=O)CCNC(=O)[C@H]2O[C@@H](n3ccc(=O)[nH]c3=O)[C@H](O)[C@@H]2O)cc1)OCC | 14% | 7% |  |  | 40% | 0% | 10% | 14% | -5% | -6% |  |  |  |  |  | > 95% | Active | Active
